Assay results published in paper PMC9065697 (RSC Advances, 2019).
Peptide text beside a SMILES is read from it. * marks the point of attachment. X1 = O=C(c1ccc(Oc2ccc3c4nc5nc(nc6[nH]c(nc7nc(nc([nH]4)c3c2)-c2ccccc2-7)c2ccccc62)-c2ccccc2-5)cc1)*

Legend:
[1] = reference standard in DMF; cited from earlier work
[2] = reference standard in DMF; cited from earlier work; remark: listed apart in the source
[3] = In vivo biodistribution by near-infrared fluorescence imaging; design: species or system mouse; settings: mouse, in vivo, iv, 20 nmol
Summary of the method: (§1)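 Female Balb/c nude mice (20–25 g) carried subcutaneous HT29 tumours on the back (about 1 × 10^7 cells in HBSS) grown to 60–100 mm3. They received 20 nmol test compound in water with 1% DMSO by tail-vein injection. NIR imaging (ex 680 nm, em ≥700 nm) ran from pre-dose to 48 h. At 48 h, tumour, heart, lung, spleen, kidney and liver were assayed for fluorescence per unit area and reported as tumour/organ ratio. Data are mean ± SD, n = 4.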

[4] = test system: HT29 tumour-bearing nude mice; experiment: as above; design: species or system mouse; settings: 20 nmol intravenous; for Fluorescence intensity in the tumour area over time: imaged over 48 h, four mice per conjugate
Summary of the method: as §1

HT29 cells [5] = experiment: Photocytotoxicity, MTT assay; assay type: cell-based, human; settings: absence of light, both incubation conditions
Summary of the method: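 HT29 cells (1 × 10^4 per well) were plated overnight. A DMSO stock of test compound was diluted in medium and applied for 10 min at 37 °C. Cells were rinsed with PBS, refed, and held 0 or 6 h with no red-light illumination. MTT (3 mg mL−1 in PBS) was added for 4 h, DMSO added, and A490 read. Viability is relative to compound-free control wells, averaged over 4 data points.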

[6] = Solubility and aggregation state; assay type: physicochemical; settings: 2 μM in DMF and in PBS with 0.01% Tween 80 (v/v); intense, sharp Q band at 672 nm (DMF) or 680 nm (PBS); UV-Vis
HT29 cells [7] = experiment: Annexin V-GFP/PI costaining assay; assay type: cell-based, human; settings: 0.5 μM for 10 min
[8] = test system: HT29 human colorectal adenocarcinoma cells; experiment: Cellular uptake by confocal fluorescence microscopy; assay type: cell-based; settings: 2 μM for 10 min at 37 °C, then 6 h in drug-free medium at 4 °C
Summary of the method: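 HT29 cells (about 2 × 10^5, RPMI with 10% FBS) were seeded on confocal dishes and left overnight at 37 °C, 5% CO2. They were exposed to 2 μM test compound for 10 min at 37 °C, washed three times with PBS, then held in drug-free medium for 6 h at 4 °C or 37 °C. Bright-field and fluorescence images were taken by confocal microscopy.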

[9] = test system: A431 human epidermoid carcinoma cells; settings: read-out: IC50 (photocytotoxicity); cited from earlier work

[Zn+2].c1ccc2c(c1)-c1nc-2nc2[n-]c(nc3nc([n-]c4nc(n1)-c1ccccc1-4)-c1ccccc1-3)c1ccccc21 [ZnPc, zinc(II) phthalocyanine]
Singlet oxygen quantum yield ΦΔ [1]: 0.56 | Fluorescence quantum yield ΦF [2]: 0.28

N=C(N)NCCC[C@H](NC(=O)[C@@H](N)CCC(N)=O)C(=O)N[C@@H](Cc1c[nH]cn1)C(=O)N[C@@H](CCCCN)C(=O)N1CCC[C@H]1C(=O)N[C@@H](CCCNC(=N)N)C(=O)N[C@@H](CCC(=O)O)C(=O)NCC(=O)NCC(=O)NCC(=O)NCC(=O)N[C@@H](CO)C(=O)N[C@@H](CCCCNC(=O)c1ccc(Oc2ccc3c4nc5nc(nc6[nH]c(nc7nc(nc([nH]4)c3c2)-c2ccccc2-7)c2ccccc62)-c2ccccc2-5)cc1)C(N)=O [compound 4] (H-QRHKPREGGGGSK(X1)-NH2)
tissue to tissue ratio at 48 h [3]: < 1 | Fluorescence intensity in the tumour area over time [4]: increased along with time | Dark toxicity (HT29 cells [5]): did not show significant dark toxicity | Solubility and aggregation state from the Q band [6]: soluble and remained non-aggregated in both media | Cell-death pathway, PDT effect on the cell membrane (HT29 cells [7]; irradiated immediately (λ > 610 nm, 18 mW cm^-2, 20 min)): cell necrosis | Cell-death pathway, PDT effect after internalisation (HT29 cells [7]; then 6 h post-incubation before irradiation (λ > 610 nm, 18 mW cm^-2, 20 min)): mainly through apoptosis | Internalisation on post-incubation at 4 °C [8]: internalisation was not significant

EPRQRHKGGGGSK [compound 5]
Tumour selectivity (tumour/organ ratio) compared with conjugate 4 ([4]; ex vivo at 48 h, four mice): consistently lower for all the organs | Fluorescence intensity in the tumour area over time [4]: remained weak throughout the period

GYHWYGYTPQNVI [GE11 conjugate]
IC50 [9]: 14 µM
